Source: PubChem
Sampled rows, rich in hits. Any-hit rate of the full collection: about 2%.
DNA FID counter: fluorescent intercalator displacement, NS3 helicase counter-screen; DNA fluorescent intercalator displacement, fluorescence; inhibition, % at 7.9 µM; 290,000 compounds, 0.17% hits; AID 1845; in the data active = inhibition above about 37%;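 also: 0% = vehicle and 100% = reference compound; higher means more ethidium bromide displaced from hairpin DNA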
EBNA-1 inhibitor: blocks EBNA-1 binding to DNA; EBNA-1 DNA binding, fluorescence polarization; inhibition, % at 14.8 µM; 300,000 compounds, 0.34% hits; AID 1950; in the data active = inhibition above about 28%
HCV NS3 hel inh: blocks Hepatitis C virus NS3 helicase unwinding; NS3 helicase DNA unwinding, Cy5 molecular beacon fluorescence; inhibition, % at 10.9 µM; 290,000 compounds, 0.56% hits; AID 1800;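 active = inhibition above the mean of all tested compounds plus 3 SD, set per campaign, cut at about 35% in these data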;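 also: 0% = DMSO wells and 100% = thioflavine S control wells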
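Assay system: hepatitis C virus NS3 helicase domain fragment enzyme. Also added: annealed dual-labelled DNA beacon duplex, ATP-started. Timing: 1 h reaction at 25 °C, ATP-initiated. Technique: Cy5 fluorescence at 0 and 60 min, beacon hairpin quenching. Evaluation: % inhibition of unwinding. Replication: one well per compound.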
GPR7 antagonist: antagonists of human GPR7 (neuropeptides B/W receptor 1). 290,000 compounds, 1.1% hits. P48145. inhibition, % at 4.4 µM. GPR7-expressing cells, fluorescence antagonist assay; in the data active = inhibition above about 16%, passing the limit was not always enough;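 also: cells stimulated with the agonist NPW; 0% = agonist with vehicle and 100% = vehicle without agonist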
Target sequence (P48145 whole entry, looked up): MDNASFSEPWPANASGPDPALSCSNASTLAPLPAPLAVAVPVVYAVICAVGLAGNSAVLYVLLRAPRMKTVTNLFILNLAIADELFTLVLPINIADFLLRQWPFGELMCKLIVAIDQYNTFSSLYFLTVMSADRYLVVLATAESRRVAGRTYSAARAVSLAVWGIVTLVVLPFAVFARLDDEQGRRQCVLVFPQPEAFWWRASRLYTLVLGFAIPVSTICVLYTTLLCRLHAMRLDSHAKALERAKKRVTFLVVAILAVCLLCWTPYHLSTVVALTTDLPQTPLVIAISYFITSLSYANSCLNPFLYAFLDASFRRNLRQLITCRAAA
ZTA counter: ZTA (EBV) inhibition in EBNA-1 counter-screen | P03206 | ZTA-DNA binding, fluorescence polarization | inhibition, % at 11 µM | 320,000 compounds, 0.15% hits; in the data active = inhibition above about 33%
Target sequence (P03206 whole entry, looked up): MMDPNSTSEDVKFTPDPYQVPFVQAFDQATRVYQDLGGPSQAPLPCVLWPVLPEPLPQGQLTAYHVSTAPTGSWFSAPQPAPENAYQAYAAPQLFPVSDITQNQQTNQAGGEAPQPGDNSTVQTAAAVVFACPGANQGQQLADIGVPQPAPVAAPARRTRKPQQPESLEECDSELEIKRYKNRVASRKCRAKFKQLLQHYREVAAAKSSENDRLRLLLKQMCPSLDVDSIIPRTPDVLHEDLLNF
GPR7 antag cf: confirmation of human GPR7 antagonists. GPR7-expressing cells, calcium fluorescence antagonist mode. shares compounds with GPR7 antagonist. inhibition, % at 4.4 µM. 2,400 compounds, 52% hits; in the data active = inhibition above about 24%;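 also: stimulated with the GPR7 agonist NPW; 0% = agonist plus vehicle and 100% = vehicle alone without agonist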
MCHR1 antagonist: MCHR1 (human) antagonism in GPR7 counter-screen | MCHR1-expressing cells, fluorescence antagonist assay | shares compounds with GPR7 antagonist | inhibition, % at 4.4 µM | 2,400 compounds, 62% hits; in the data active = inhibition above about 22%;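 also: 0% = vehicle with agonist and 100% = vehicle without agonist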
Numbers without * were called inactive; / = no result given.

SMILES	DNA FID counter	EBNA-1 inhibitor	HCV NS3 hel inh	GPR7 antagonist	ZTA counter	GPR7 antag cf	MCHR1 antagonist
CN(Cc1ccccc1)C(=O)c1cc2ccccc2o1	-12	-8	2	1	-2	/	/
COc1ccc(S(=O)(=O)N2CCCN(CC(=O)Nc3ccc4c(c3)OCO4)CC2)cc1	-5	-7	3	18	-19	/	/
N#Cc1c(NC(=O)C2CC(c3ccccc3Cl)=NO2)sc2c1CCC2 (stereo unspecified)	-4	-7	4	-4	-1	/	/
O=C(NCc1ccncc1)C(=O)N/N=C/c1ccc(OCc2ccccc2)cc1	-4	3	3	-11	25	/	/
Cc1cc(OCC(=O)NCCc2ccc(S(N)(=O)=O)cc2)c2c(C)cc(=O)oc2c1	-22	-5	10	-11	-1	/	/
O=C(Oc1ccc2c(c1)OCO2)c1ccc(F)cc1Cl	-7	-1	8	22*	-10	18	13
COc1ccc(C(=O)CC(=O)C(=O)Nc2ccccc2OC)cc1	-17	-13	29	-8	-6	/	/
S=C(Nc1ccc(Cl)c(Cl)c1)NC1CCCCC1	1	-1	25	43*	-12	35*	48*
COc1ccc(/C=C/C(=O)Nc2ccc(OC)nc2)cc1	-9	2	1	0	3	/	/
Cc1ccc(Cl)cc1N1CCN(S(=O)(=O)c2ccc3c(c2)NC(=O)C(C)C(=O)N3)CC1 (stereo unspecified)	-39	7	16	16	13	/	/
Cc1cccc(C)c1NC(=O)CN(C)C(=O)CSC(=S)N1CCCC1	/	-2	/	/	-1	/	/
COc1ccc(C(=O)Nc2ccc(-c3ccc(NC(=O)c4ccc(OC)cc4)c(OC)c3)cc2OC)cc1	0	8	4	-6	9	/	/
CCOC(=O)CNS(=O)(=O)c1cc(-c2nnc(Nc3ccc4c(c3)OCO4)c3ccccc23)ccc1C	-17	2	0	36*	7	47*	78*
Nc1cnn(C2CCCO2)c(=O)n1 (stereo unspecified)	-6	-1	-8	24*	-12	0	-5
CC(c1ccco1)N(C(=O)c1ccccc1NS(=O)(=O)c1ccc(Cl)c([N+](=O)[O-])c1)c1ccccn1 (stereo unspecified)	-22	4	15	24*	3	12	31*
O=C(Cc1cccs1)N(Cc1cccs1)C1(C(=O)NC2CCCC2)CCCCC1	-32	4	5	47*	2	37*	51*
Cc1ccc(C)c(CN2CCC(CNC(=O)Nc3ccc(F)c(Cl)c3)CC2)c1	15	12	-54	38*	5	40*	68*
COC(=O)c1ccc(NC(=O)Nc2ccc([N+](=O)[O-])cc2)cc1	21	0	11	47*	7	71*	67*
CC(=O)c1ccc(-c2ccc(C(=O)NCC3CCCO3)o2)cc1 (stereo unspecified)	/	-7	/	/	16	/	/
O=C(c1ccccc1)c1ccc(Cn2cc(-c3ccccc3)nn2)cc1	-18	2	11	41*	-11	47*	61*
C=CCn1c(SC(C)C(=O)NCc2ccc3c(c2)OCO3)nnc1C1CCCCC1 (stereo unspecified)	-34	3	-4	26*	5	32*	29*
O=C(CSc1nnnn1C1CCCCC1)Nc1ccccc1F	-9	-5	6	3	9	/	/
O=C(c1ccc(Br)cc1)C(CN1CCOCC1)c1ccccc1 (stereo unspecified)	-9	-14	-9	67*	6	59*	86*
CC(C)Cc1ccc(C(C)C(=O)Nc2cccnc2)cc1 (stereo unspecified)	-12	-9	-9	54*	-23	46*	68*
COC(=O)/C(=C/c1ccco1)NC(=O)c1ccco1	2	2	5	100*	-14	0	8
SMILES	DNA FID counter	EBNA-1 inhibitor	HCV NS3 hel inh	GPR7 antagonist	ZTA counter	GPR7 antag cf	MCHR1 antagonist
O=C(c1cc(-c2ccccc2Cl)on1)N1CCCC1	-21	-13	15	27*	5	17	7
COc1ccccc1CNCC(O)Cn1c2ccccc2c2ccccc21 (stereo unspecified)	23	3	-69	37*	-1	68*	73*
O=C(NC1CCCCC1)C(c1cccs1)N(Cc1cccs1)C(=O)c1cccs1 (stereo unspecified)	-34	-2	1	32*	-5	31*	42*
O=C(OCC(=O)N1CCCC1=O)C1CCN(S(=O)(=O)c2c(Cl)cccc2Cl)CC1	-31	0	-10	2	7	/	/
O=C(O)c1cccc(NC(=O)c2cccc(S(=O)(=O)Nc3cccc([N+](=O)[O-])c3)c2)c1	-25	-16	25	15	0	/	/
CSc1nnc(-c2ccccc2)c(-c2ccccc2)n1	-10	-5	11	-20	-11	/	/
C#CCOCCOCCOCCNc1nc(N2CCN(C(=O)CCCCCCCCCCNC(=O)Cn3cc(C[C@@H](C)O)nn3)CC2)nc(N2CCN(C(=O)CCCCCCCCCCNC(=O)[C@@H]([C@H](C)CC)n3cc(CCCCCN)nn3)CC2)n1	/	-1	/	/	-7	/	/
CC1CN(C(=O)CCC(=O)NCc2ccc(F)cc2)c2ccccc2S1 (stereo unspecified)	-37	-14	11	28*	7	-5	11
Cc1cc(C(=O)Nc2ccc(Br)cc2)cs1	1	-1	-1	-2	6	/	/
O=S(=O)(NCCN1CCOCC1)c1ccc(F)c(Cl)c1	-1	-11	-2	2	10	/	/
Cc1cccc(N2CCN(C(=O)CCC(=O)N3CC(C)Oc4ccc(C)cc43)CC2C)c1 (stereo unspecified)	-50	5	6	9	-2	/	/
O=C(COC(=O)c1ccc(F)cc1Cl)NC(=O)NC1CCCC1	/	/	/	/	-5	/	/
CCOc1ccc(C(=O)N2CCN(Cc3ccccc3)CC2)cc1OCC	-26	/	7	-6	/	/	/
COc1ccccc1C(=O)Nc1nc2cc3c(cc2s1)OCO3	-4	-25	-3	-4	4	/	/
C/C(=N\NC(=O)c1ccc2c(c1)OCO2)c1ccc(NC(=O)CCCC(=O)O)cc1	-20	/	1	22*	/	4	8
NC(=Nc1ccccc1)Nc1ccccc1	-4	8	-6	101*	10	98*	108*
CCC1CCCCN1C(=O)c1sc2nc(C)nc(N(CC)CC)c2c1C (stereo unspecified)	-32	-3	-15	25*	4	21	19
CCCCn1cnc2c(=S)nc(N)[nH]c21	-6	4	-14	-16	-6	/	/
Cc1c(NC(=O)Nc2cccs2)cccc1[N+](=O)[O-]	-1	0	17	36*	2	-9	36*
CC(=O)Cn1ncc(N(C)Cc2ccccc2)c(Cl)c1=O	-9	3	-2	-1	1	/	/
